Several values for one entry are separate records, joined by “and”; a condition that tells them apart may be missing. Equal values may be shown once.
Tests used:
Cannabinoid receptor 1 = Cannabinoid receptor 1 (Rattus norvegicus, UniProt P20272); assay: Inhibitory activity, measured by displacement [3H]CP-55940 from cannabinoid receptor (CB1) in rat brain; type: tissue-based
[1] = Inhibitory activity at GABA B receptor, measured by the ability to displace [3H]baclofen from GABA B receptor in rat brain; type: tissue-based
[2] = molecular target: GABA-A receptor; anion channel; assay: Inhibitory activity at GABA A receptor, measured by the ability to displace [35S]TBPS from GABA A receptor in rat brain; type: tissue-based
[3] = molecular target: GABA-A receptor; anion channel; assay: Inhibitory activity at GABA A receptor, measured by the ability to displace [3H]GABA from GABA A receptor in rat brain; type: tissue-based
[4] = molecular target: GABA-A receptor; anion channel; assay: Inhibitory activity at GABA A receptor, measured by the ability to displace [3H]flumazenil from GABA A receptor in rat brain; type: tissue-based
[5] = molecular target: GABA-A receptor; anion channel; assay: Inhibitory activity at GABA A receptor, measured by the ability to displace [3H]zolpidem from GABA A receptor in rat brain; type: tissue-based
Rattus norvegicus [6] = assay: Tested for antineophobic activity using the elevated plus maze test administered at 78 umol/kg perorally in rats; type: functional
[7] = molecular target: T1, Gastrin/cholecystokinin type B receptor (Rattus norvegicus, UniProt P30553); assay: Inhibitory activity by measuring its ability to displace [3H]L-365260 from cholecystokinin receptor in rat brain; type: tissue-based
T1 sequence (P30553 whole entry): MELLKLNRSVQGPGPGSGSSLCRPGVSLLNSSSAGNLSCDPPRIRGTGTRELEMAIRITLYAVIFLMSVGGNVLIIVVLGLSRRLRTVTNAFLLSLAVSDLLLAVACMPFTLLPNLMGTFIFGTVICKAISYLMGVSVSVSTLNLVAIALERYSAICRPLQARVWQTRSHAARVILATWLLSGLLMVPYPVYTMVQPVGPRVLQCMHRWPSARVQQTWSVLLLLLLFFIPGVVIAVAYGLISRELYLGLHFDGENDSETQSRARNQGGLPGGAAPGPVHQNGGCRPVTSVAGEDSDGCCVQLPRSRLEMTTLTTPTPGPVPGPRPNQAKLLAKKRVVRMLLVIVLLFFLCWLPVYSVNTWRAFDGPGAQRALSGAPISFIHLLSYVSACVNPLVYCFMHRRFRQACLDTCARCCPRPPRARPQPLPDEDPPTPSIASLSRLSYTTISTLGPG

[8] = molecular target: Adrenergic receptor alpha; assay: Inhibitory activity by measuring its ability to displace [3H]WB-4101 from alpha-adrenergic receptor in rat brain; type: tissue-based
[9] = molecular target: Adrenergic receptor alpha; assay: Inhibitory activity by measuring its ability to displace [3H]clonidine from alpha-adrenergic receptor in rat brain; type: tissue-based
Adrenergic receptor beta = Adrenergic receptor beta (Rattus norvegicus, UniProt P18090+P10608+P26255); assay: Inhibitory activity by measuring its ability to displace [125I]pindolol from beta-adrenergic receptor in rat brain; type: tissue-based
[10] = Inhibitory activity by measuring its ability to displace [3H]glycine from glycine receptor in rat brain; type: tissue-based
Glutamate NMDA receptor = assay: Inhibitory activity by measuring its ability to displace [3H]-MK-801 from glutamate(NMDA) receptor in rat brain; type: tissue-based
[11] = Tested for inhibitory activity by measuring its ability to displace [3H]AMPA from glutamate (non-NMDA) receptor in rat brain; type: tissue-based
[12] = Inhibitory activity by measuring its ability to displace [3H]spiperone from dopamine or serotonin 5-HT-1 receptors in rat brain; type: tissue-based
Translocator protein = Translocator protein (Rattus norvegicus, UniProt P16257); assay: Binding affinity against mitochondrial DBI complex (peripheral benzodiazepine receptor) using primary cultures of glial cells
Chain of Translocator protein (P16257 whole entry, looked up): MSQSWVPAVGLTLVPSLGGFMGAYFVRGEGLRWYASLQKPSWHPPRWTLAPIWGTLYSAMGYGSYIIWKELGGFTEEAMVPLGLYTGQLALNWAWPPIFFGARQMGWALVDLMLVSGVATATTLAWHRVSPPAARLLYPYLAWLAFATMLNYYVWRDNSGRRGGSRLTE
How it was run: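 Glia from cerebella of 8-day-old Sprague–Dawley rat pups, trypsin-dissociated and grown 14 days (~95% astroglia). Cells lysed in 50 mM Hepes pH 7.4, 4 μg protein per tube. Incubated with [3H]4'-chlorodiazepam and competitor for 90 min at 4 °C, then filtered. Nonspecific binding defined with 10 μM 4'-chlorodiazepam. Triplicate competition curves; IC50 by nonlinear regression, converted to Ki (Bylund–Yamamura).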

Rattus norvegicus [13] = assay: Tested for antineophobic activity using the elevated plus maze test administered at 40 umol/kg perorally in rats; type: functional
Opioid receptor = Opioid receptor (Rattus norvegicus, UniProt P33533+P34975+P33535); assay: Inhibition of [3H]naxolone binding to opiate receptors in rat brain; type: tissue-based
[14] = molecular target: Serotonin 2 (5-HT2) receptor (Rattus norvegicus); assay: Inhibitory activity by measuring its ability to displace [3H]ketanserin from serotonin receptor in rat brain
[15] = molecular target: Sigma receptor (Rattus norvegicus); assay: Tested for inhibitory activity by measuring its ability to displace [3H]3-PPP from sigma receptor in rat brain
Rattus norvegicus [16] = assay: Tested for antineophobic activity administered at 225 umol/kg perorally in adrenalectomized/castrated rats; type: functional
How it was run: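 Rats of 175–200 g were adrenalectomized and castrated 3 days before the elevated plus maze. Drug was suspended in 1% DMSO/H2O and given by oral gavage 1 h before the test. […] was scored; n = 10 rats, mean ± SEM.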

Rattus norvegicus [17] = assay: Tested for antineophobic activity using the elevated plus maze test administered at 57 umol/kg perorally in rats; type: functional
Rattus norvegicus [18] = assay: Tested for antineophobic activity using the elevated plus maze test administered at 71 umol/kg perorally in rats; type: functional
[19] = molecular target: Adrenergic receptor alpha; assay: Displacement of [3H]clonidine from alpha-adrenergic receptor in rat brain; type: tissue-based
Rattus norvegicus [20] = assay: Tested for antineophobic activity using the elevated plus maze test administered at 59 umol/kg perorally in rats; type: functional

Chain of Cannabinoid receptor 1 (P20272 whole entry): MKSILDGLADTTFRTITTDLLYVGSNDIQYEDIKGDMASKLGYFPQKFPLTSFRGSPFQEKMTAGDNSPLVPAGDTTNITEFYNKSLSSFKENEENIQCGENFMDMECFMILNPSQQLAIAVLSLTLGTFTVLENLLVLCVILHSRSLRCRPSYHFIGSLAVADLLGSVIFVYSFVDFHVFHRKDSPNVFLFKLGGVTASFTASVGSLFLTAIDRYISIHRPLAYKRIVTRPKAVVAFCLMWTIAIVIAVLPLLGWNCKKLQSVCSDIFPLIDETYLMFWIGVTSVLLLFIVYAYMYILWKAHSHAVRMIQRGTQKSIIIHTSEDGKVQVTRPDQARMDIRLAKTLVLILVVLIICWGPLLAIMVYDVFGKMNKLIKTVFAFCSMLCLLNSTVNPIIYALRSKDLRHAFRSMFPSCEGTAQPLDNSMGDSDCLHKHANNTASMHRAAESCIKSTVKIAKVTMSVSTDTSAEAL

SMILES | IC50 (Cannabinoid receptor 1) [µM] | IC50 [1] [µM] | IC50 [2] [µM] | IC50 [3] [µM] | IC50 [4] [µM] | IC50 [5] [µM] | IC50 [7] [µM] | IC50 [8] [µM] | IC50 [9] [µM] | IC50 (Adrenergic receptor beta) [µM] | IC50 [10] [µM] | IC50 (Glutamate NMDA receptor) [µM] | IC50 [11] [µM] | IC50 [12] [µM] | Ki (Translocator protein) [µM] | IC50 (Opioid receptor) [µM] | IC50 [14] [µM] | IC50 [15] [µM] | also measured
CCCCCCN(CCCCCC)C(=O)Cc1c(-c2ccc(F)cc2)[nH]c2ccccc12 | > 1 | > 1 | > 1 | > 1 | > 1 | > 1 | > 1 | > 1 | > 1 | > 1 | > 1 | > 1 | > 1 | > 1 | 0.0044 |  |  |  | No. of entries (Rattus norvegicus [16]): 4.9 and 5.5; Time spent (Rattus norvegicus [16]): 22 s and 25 s; No. of entries (Rattus norvegicus [17]): 2.1; Time (Rattus norvegicus [17]): 4.5%
CCCCCCNC(=O)Cc1c(-c2ccc(F)cc2)[nH]c2ccccc12 | > 1 | > 1 | > 1 | > 1 | > 1 | > 1 | > 1 | > 1 | > 1 | > 1 | > 1 | > 1 | > 1 | > 1 | 0.323 | > 1 | > 1 | > 1 | No. of entries (Rattus norvegicus [18]): 0.6; Time (Rattus norvegicus [18]): 1.6%
CCCN(CCC)C(=O)Cc1c2n(c3ccccc13)Cc1ccccc1-2 | > 1 | > 1 | > 1 | > 1 | > 1 | > 1 | > 1 | > 1 |  | > 1 | > 1 | > 1 | > 1 | > 1 | 0.02 | > 1 | > 1 | > 1 | IC50 [19]: > 1 µM
CCCCCCN(CCCCCC)C(=O)Cc1c(-c2ccccc2)[nH]c2ccccc12 | > 1 | > 1 | > 1 | > 1 | > 1 | > 1 | > 1 | > 1 | > 1 | > 1 | > 1 | > 1 | > 1 | > 1 | 0.0097 | > 1 | > 1 | > 1 | No. of entries (Rattus norvegicus [20]): 1.6; Time (Rattus norvegicus [20]): 6.2%

The next lines start with results.

IC50 (Cannabinoid receptor 1) [µM] | IC50 [1] [µM] | IC50 [2] [µM] | IC50 [3] [µM] | IC50 [4] [µM] | IC50 [5] [µM] | IC50 [7] [µM] | IC50 [8] [µM] | IC50 [9] [µM] | IC50 (Adrenergic receptor beta) [µM] | IC50 [10] [µM] | IC50 (Glutamate NMDA receptor) [µM] | IC50 [11] [µM] | IC50 [12] [µM] | Ki (Translocator protein) [µM] | IC50 (Opioid receptor) [µM] | IC50 [14] [µM] | IC50 [15] [µM] | SMILES | also measured
> 1 | > 1 | > 1 | > 1 | > 1 | > 1 | > 1 | > 1 | > 1 | > 1 | > 1 | > 1 | > 1 | > 1 | 0.35 |  |  |  | O=C(Cc1c(-c2ccccc2)[nH]c2ccccc12)N1CCCCC1 | No. of entries (Rattus norvegicus [6]): 2.3; Time (Rattus norvegicus [6]): 5.7%
> 1 | > 1 | > 1 | > 1 | > 1 | > 1 | > 1 | > 1 | > 1 | > 1 | > 1 | > 1 | > 1 | > 1 | 0.045 | > 1 | > 1 | > 1 | CCCCN(CCCC)C(=O)Cc1c(-c2ccc(F)cc2)[nH]c2ccccc12 | No. of entries (Rattus norvegicus [13]): 3.6; Time (Rattus norvegicus [13]): 8%

Source: ChEMBL document CHEMBL1126834, “Chemistry, binding affinities, and behavioral properties of a new class of "antineophobic" mitochondrial DBI receptor complex (mDRC) ligands” (J Med Chem, 1993)
